INS promoter act: activators of insulin promoter-driven GFP, primary screen, imaging, TRM-6 cells, eGFP reporter, cell count; activation, % at 2 µM; plate-scaled: unstimulated 0, stimulated control 100; AID 1296, 2008; actives 0.81% (n = 130,000);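 active = activation at 2 µM above a set limit, confirmed on inspection of the cell images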;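 also: share of cells whose green reporter signal exceeds an intensity cutoff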
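System: human fetal islet-derived TRM-6 cells with tamoxifen-inducible insulin promoter–eGFP reporter; input: seeding density of 1,000 cells per well; buffer or medium: Low-glucose (5.5 mM) medium with tamoxifen; incubation: compound exposure 48 h, 37 °C; measured by: high-content imaging of fixed cells with Hoechst nuclear stain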
Large screens that a line does not name were inactive. The entries come from a sample that favours hits as a whole.

CN1CCN(C(c2ccccc2)c2nnnn2Cc2ccccc2)CC1 (stereo unspecified)	none
Cc1oc(-c2ccccc2F)nc1CN1CCC(C(=O)NC2CCCc3ccccc32)CC1 (stereo unspecified)	none
Cc1cc(C(F)(F)F)nc(SCC(=O)NC2CC3CCC2C3)n1 (stereo unspecified)	INS promoter act 431.4
O=C(CN1CCN(c2cccc(Cl)c2)CC1)N1CCCC1	none
COc1ccc(S(=O)(=O)NCc2ccc(C)cc2)cc1	none
Cc1cccc(CSCCNC(=O)c2ccc(CN3CCOCC3)cc2)c1	none
O=C(COC(=O)c1cccnc1Cl)c1ccc(F)cc1	INS promoter act 426
CC(Sc1ccc(Cl)cc1)C(=O)NCc1ccc2c(c1)OCO2 (stereo unspecified)	none
COC(=O)c1c(C)oc2ccc(NS(=O)(=O)c3cc(OC)ccc3OC)cc12	none
CCOC(=O)c1[nH]c2ccc(OCC)cc2c1CCCN1C(=O)c2ccccc2C1=O	none
O=C(NC1CCS(=O)(=O)C1)/C(=C/c1ccc(Cl)cc1)NC(=O)c1ccccc1 (stereo unspecified)	none
O=C(NCc1ccccc1C(F)(F)F)C12CN(Cc3ccccc3)CC1C(c1ccc([N+](=O)[O-])cc1)=NO2 (stereo unspecified)	none
Cc1cc(C)nc(NS(=O)(=O)c2ccc(NC(=O)CSc3nc4ccccc4[nH]3)cc2)n1	none
CCC(Sc1nc2ccc(N)cc2s1)C(=O)Nc1nccs1 (stereo unspecified)	none
CCC(=O)Nc1ccc(OCc2nc3ccccc3s2)cc1	none
O=C(Nc1ccccc1-c1nnn(CC(=O)N2CCCc3ccccc32)n1)c1ccc(Cl)cc1	none
CC(=O)c1ccc(NC(=O)Nc2ccccc2)cc1	none
C=COCCNC(=S)Nc1ccccc1	none
COc1cccc(C(C(=O)NC2CCCCC2)N(C(=O)c2ccccn2)c2cccnc2)c1 (stereo unspecified)	INS promoter act 627
C/C(Cc1ccccc1)=N\NC(=O)CNC(=O)c1ccc(C(C)(C)C)cc1	none
Cc1ccc(NC(=O)c2cn(-c3cccc(C)n3)cn2)cc1	none
O=C(CNC(=O)c1ccc(N2C(=O)c3ccccc3C2=O)cc1)OCC(=O)c1ccccc1	none
O=C(NCCn1ccc2ccccc21)c1ccc(S(=O)(=O)N2CCCCC2)cc1	none
COc1ccccc1NC(=O)C1=C(C)Nc2nnnn2C1c1ccncc1 (stereo unspecified)	none
CCOc1ccc(C2N(c3cc(C)on3)C(=O)C3CCCN32)cc1OC (stereo unspecified)	INS promoter act 120.0
O=C(CSc1nc2ccccc2[nH]1)Nc1cc(C(F)(F)F)ccc1N1CCOCC1	none
COc1cc2c(cc1OC)CN(C(=S)Nc1ccccc1Cl)CC2	none
C=C(C)CN1CCN(c2ccc(N3C(=O)CCCC3=O)cc2[N+](=O)[O-])CC1	none
COc1ccc(N(C(=O)C(C)C)S(=O)(=O)c2ccc3c(c2)n(C)c(=O)n3C)cc1	none
COc1ccc(NC(=O)c2ccc(COc3ccccc3)o2)cc1	none
O=C(CSc1nnc(Cc2cccs2)n1Cc1ccco1)Nc1cc(Cl)cc(Cl)c1	none
CN(Cc1ccccc1)Cc1nc2c([nH]1)c(=O)n(C)c(=O)n2C	INS promoter act 105
CCC(C)(C(=O)NC1CCCC1)N(C)C(=O)Cc1c[nH]c2ccccc12 (stereo unspecified)	none
COc1ccc(Br)cc1C(=O)Nc1ccc(N2CCN(S(C)(=O)=O)CC2)cc1	none
Cc1nc2cc(-c3cccc(F)c3)nn2c(N2CCN(C(=O)c3ccco3)CC2)c1C	none
COC(=O)c1ccccc1NC(=O)c1ccc(COc2ccccc2)o1	INS promoter act 585
CSCCC(NC(=O)c1ccc(Cl)cc1)C(=O)OCC(=O)Nc1cc(Cl)ccc1C (stereo unspecified)	none
O=C(NCc1ccco1)C(=O)NCC1OCCCN1S(=O)(=O)c1ccccc1 (stereo unspecified)	none
CC[n+]1c(/C=C/C=C/N(C(C)=O)c2ccccc2)sc2cc(OC)ccc21	INS promoter act 270
COc1ccc(C2Nc3ccccc3C(=O)N2c2ccc(C)cc2)cc1Cn1nc(C)c([N+](=O)[O-])c1C (stereo unspecified)	INS promoter act 129.0
CCOC(=O)c1cc2ccccc2n1CCN(CC)CC	INS promoter act 77.8
O=C(CSc1ncc(-c2ccccc2)n1-c1ccccc1)NCc1ccco1	none
Cc1noc(NS(=O)(=O)c2ccc(NC(=O)CSc3n[nH]c(-c4ccccc4)n3)cc2)c1C	INS promoter act 154
CC(C)=N/N=C(\c1cccc([N+](=O)[O-])c1)C12CN3CN(CN(C3)C1)C2	none
COC(=O)c1cn(C(=O)OC)c2ccccc12	none
O=C(CO/N=C/c1cccc([N+](=O)[O-])c1)Nc1ccc2ccccc2c1	none
CNC(=S)N1CCN(c2ccccc2OC)CC1	none
Cc1ccc(S(=O)(=O)Nc2ccccc2C(N)=O)cc1	INS promoter act 403
COC(=O)c1sccc1NC(=O)c1ccco1	none
C/C(=N/OC(=O)c1ccc(F)cc1)c1ccc(C)cc1	none
NC(=O)C1CCN(CC(=O)N2c3ccccc3CCc3ccccc32)CC1	none
Cc1cc(Br)ccc1NC(=O)CN1C(=O)CCC1=O	none
CNC(=S)N(CCc1ccccc1)Cc1cc2cc(OC)c(OC)cc2[nH]c1=O	none
O=C(Nc1cc(C(F)(F)F)ccc1N1CCOCC1)c1cncc(Br)c1	none
c1ncn(C23CC4CC(CC(C4)C2)C3)n1	none
O=[N+]([O-])c1ccc(Cl)c(/C=N/N2CCN(c3ccccc3)CC2)c1	none
COc1ccccc1CNC(=O)C(CCSC)NS(=O)(=O)c1ccc2c(c1)oc(=O)n2C (stereo unspecified)	INS promoter act 164.3
Cc1ccc(-c2ccc(CCC(=O)O)n2-c2ccc(O)cc2)cc1	none
O=C(Nc1ccc(Cl)cc1)OCCn1nnnc1C(c1ccccc1)N1CCOCC1 (stereo unspecified)	INS promoter act 88.6
CCOC(=O)N1CCN(C(=O)C2CCN(S(=O)(=O)N3CCCC3)CC2)CC1	none
CCc1cccc2cc3c(N)c(C(=O)Nc4ccc(S(=O)(=O)N5CCCC5)cc4)sc3nc12	INS promoter act 203.0
OCCc1ccc(-c2ccc(Cl)cc2)o1	INS promoter act 450.0
CC(=O)Nc1nc(-c2ccccc2)nc(C)c1C(C)=O	none
O=C(O)CCc1nn2cnc3sc4c(c3c2nc1=O)CCCC4	none
CCOc1ccc(N2C(=O)/C(=C\c3ccccc3OC)S(=O)(=O)C2c2cccc([N+](=O)[O-])c2)cc1 (stereo unspecified)	none
Cc1cc(NC(=O)c2c(F)cccc2F)n(-c2nc3ccccc3[nH]2)n1	none
Cn1c(SCC(=O)C(C)(C)C)nnc1-c1ccncc1	none
CC1(C)Cc2c(sc(NC(=S)NC(=O)c3ccccc3)c2C(=O)O)CO1	none
Cc1oc(-c2ccc(Cl)cc2)nc1CN1CCC(C(=O)NCc2cccs2)CC1	none
CCCS(=O)(=O)c1ccc(COC(=O)c2ccc(NC(C)=O)cc2)cc1	none
COc1cccc2cc(C(C)N(CCCN3CCOCC3)C(=S)Nc3ccc(C)cc3)oc12 (stereo unspecified)	none
CN1/C(=C\C(=O)Nc2ccc(Br)cc2)C(C)(C)c2ccccc21	none
Cn1c(SCCOc2ccccc2Cl)nnc1-c1ccncc1	INS promoter act 538.5
O=C(O)c1cn(-c2ccccc2)c(=O)c2ccccc12	none
Cc1cc(C)nc(NC(=O)CSc2nc3ccccc3s2)n1	none
CSc1nsc(SC)c1C(=O)N1CCN(S(=O)(=O)c2ccc(C)cc2)C1C (stereo unspecified)	INS promoter act 125
C=CCn1c(CNC(=O)c2ccco2)nnc1SCC(=O)c1ccccc1	INS promoter act 255
CNC(=S)N(CCc1ccc(OC)c(OC)c1)Cc1cc2c(C)cc(C)cc2[nH]c1=O	none
O=S(=O)(NCc1ccc2c(c1)OCO2)c1cccc2cccnc12	none
Clc1ccc(-c2noc(CCCOc3ccccc3)n2)cc1	none

High-throughput results as filed in PubChem BioAssay.
